Measured values from ChEMBL document CHEMBL4513216, “Probing the Open Global Health Chemical Diversity Library for Multistage-Active Starting Points for Next-Generation Antimalarials” (ACS Infect Dis, 2020).

Test: Toxicity liver stage against HepG2, at 10uM
Format: cell-based
Design: test concentration 10 uM, cell line HepG2-A16-CD81EGFP
Conditions: human, HepG2-A16-CD81EGFP cells; read-out: INHIBITION
How it was run: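 Uninfected HepG2-A16-CD81EGFP cells, 3 × 10^3 per well, 1536-well, plated on prespotted compound at 10 μM final, parasite-free screening media added to match infected plates; puromycin 10 μM positive, DMSO 0.5% negative; run in parallel with 48 h PbLuc assay at 37 °C, 5% CO2; viability by CellTiter-Glo luminescence, normalized to controls.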

Row | SMILES | cytotoxicity at 10 µM [%]
1 | Cc1cc(CN2CCC(N(C)Cc3noc(C4CC4)n3)C2)no1 (configuration not stated) | 5.35
2 | COc1ccc(OCCN(C)S(=O)(=O)c2cnn(C)c2)cc1 | -2.82
3 | O=C(C1CC(=O)N(C2CCCC2)C1)N1CCN(CCn2cccc2)CC1 (configuration not stated) | 12.8
4 | Cn1ccc2ccc(C(=O)N3CC[C@@]4(O)CCCC[C@H]4C3)cc21 | -46.6
5 | c1ccc(C2CN(CCc3ccncc3)CCO2)cc1 (configuration not stated) | -8.85
6 | Cn1c(CN2CCOC[C@H]2c2nc(C(C)(C)C)co2)nc2ccccc21 | 4.78
7 | CN(Cc1cccc(O)c1)C(=O)Nc1cccnc1N1CCCC1 | -0.565
8 | CCC(CC)C(=O)N1CCN(Cc2cc(-c3ccncc3)nn2C)CC1 | -27.9
9 | O=S(=O)(C1CC1)N1CC[C@]2(C[C@H](OCC3CCOCC3)CO2)C1 | 8.64
10 | Cc1ccc(-c2cc(C3=NC(=CN4CCN(C)CC4)NO3)[nH]n2)cc1 | -10.5
11 | CN1C(=O)C2(CCN(CCO)C2)c2ccccc21 (configuration not stated) | 5.84
12 | Cc1ccccc1C1(O)CCN(C(=O)CCc2cn3ccccc3n2)C1 (configuration not stated) | -3.18
13 | CN(C)C(C(=O)NCC1(N(C)C)CCOCC1)c1ccccc1F (configuration not stated) | 2.2
14 | COc1ccc(OC)c(-n2nnnc2SCC2CCCN(C)C2)c1 (configuration not stated) | 1.28
15 | Cn1cc(CNC(=O)NCCOc2ccc(F)c(F)c2)cn1 | 2.13
16 | CC(C)=CCCC1(C)C=Cc2c(cc(C)n(CCC(=O)O)c2=O)O1 (configuration not stated) | 3.46
17 | Cn1cc(C(=O)N2CC[C@@H]3[C@@H]2CCN3Cc2cccc(F)c2)cn1 | -2.21
18 | O=C(NC1CCN(CC2CC2)C1)N1CCC(OC2CCCCC2)CC1 (configuration not stated) | 4.75
19 | CC(C)Nc1cc(-c2c[nH]nc2C2CCN(C(=O)C3CC3)C2)ccn1 (configuration not stated) | 85
20 | CN(C)Cc1ccc(CNC(=O)NCC2(C)CCCS2)cc1 (configuration not stated) | -12.9
21 | CC(C)COC(=O)N1CC(=O)N(Cc2ccc(Cl)cc2)CC(O)C1 (configuration not stated) | -0.947
22 | c1cnc(-c2cnc(N3CCCCC3)nc2C2CCCO2)cn1 (configuration not stated) | -7.16
23 | Cc1ccc(NC(=O)NCC2(N3CCOCC3)CCSC2)c(C)c1 (configuration not stated) | 1.15

Row | SMILES | cytotoxicity at 10 µM [%]
24 | CCCNC(=O)CN1CCN(Cc2csc(C(C)(C)C)n2)CC1 | -7.88
25 | O=C(O)C(c1ccc2c(c1)OCCO2)N1CCC(N2CCSCC2)CC1 (configuration not stated) | -1.1
26 | CC(C)NC(=O)C1CN(C(=O)Cc2cccc(F)c2)CC12CCOCC2 (configuration not stated) | 4.58
27 | c1ccc(OCCSC2=NCCN2)cc1 | 1.52
28 | CCCN1CCCn2c(nc(CNC(=O)c3nccn3C)cc2=O)C1 | 9.73
29 | CC(=O)N(C)C1CCN(C(=O)NCC(C)Cc2cccs2)CC1 (configuration not stated) | -1.99
30 | CO[C@H]1C[C@@H](O)C12CCN(C(=O)NCc1ccco1)CC2 | -2.04
31 | Cc1ccc(N2CCOCC3(CCCN(c4ncc(F)cn4)C3)C2)nn1 (configuration not stated) | -123
32 | O=C(NC1CC1)[C@H]1CC[C@@H]2[C@@H](CCN2Cc2ccsc2)O1 | 1.42
33 | Cc1nc(C)n(CC2CCCN2Cc2nc3ccccc3c(=O)[nH]2)n1 (configuration not stated) | -4.35
34 | COc1ccc(C2SCC(=O)N2c2ncc(C)s2)cc1 (configuration not stated) | 8.45
35 | Cc1ccnc(OC[C@@]23CCO[C@@H]2CCN(C2CCC2)C3)n1 | 8.01
36 | Cc1cc(C)c2[nH]c(CN3CCCC(N4CCOCC4)C3)cc(=O)c2c1 (configuration not stated) | -1.78
37 | CCn1ccnc1S(=O)(=O)Cc1c(C)cc(C)c(C(C)=O)c1C | 8.5
38 | Cc1ccc(-c2ccnc(N3CCC4(CC3)CNC(=O)O4)n2)c(C)n1 | -6.93
39 | Cc1cc(C(=O)N2CCCC3(COCCN(CCN(C)C)C3)C2)no1 (configuration not stated) | 3.22
40 | CC(=O)N1CCN(Cc2ccc3c(c2)OCCO3)CC(O)C1 (configuration not stated) | 4.14
41 | CCn1cc(CN2CCCC3(CCC(=O)N(CCC(C)C)C3)C2)cn1 (configuration not stated) | -4.73
42 | CN(CC(C)(C)O)C(=O)Nc1ccc(F)c(-n2cccc2)c1 | -9.3
43 | CN(C)C(=O)C1OC2(CCN(c3ncc(F)cn3)CC2)c2ccccc21 (configuration not stated) | 6.27
44 | Cc1cccc(N2CCC3(CCCN(C(=O)Cc4cccnc4)C3)C2)n1 (configuration not stated) | 0.824
45 | Cn1nc(C2CC2)c2c1NC(=O)CC2c1cc(CN2CCCC2)cs1 (configuration not stated) | -2.2
46 | CCOCCCC(=O)Nc1cc(C(N)=O)ccc1N1CCCCC1 | -48

Row | SMILES | cytotoxicity at 10 µM [%]
47 | Cn1cnnc1C1CCCN1C(=O)Nc1cccc(OC(F)F)c1 (configuration not stated) | 8.25
48 | CC(C)C1CN(C(=O)Nc2cnn(CC(F)F)c2)CCO1 (configuration not stated) | 8.52
49 | COc1ccc2c(c1)OCC(Cc1cc(C(=O)N3CCCC3)ccn1)C2 (configuration not stated) | -0.675
50 | COCCNC(=O)N1CC(Cc2ccccc2F)C1 | -6.4
51 | Nc1nc2c(c3c1C(=O)NC3=O)CCC2 | -4.21
52 | CCc1cnc(CN(C(C)=O)C2CCN(CCc3ccncc3)C2)o1 (configuration not stated) | -5.95
53 | COc1c(CNCC(O)c2cccc(F)c2)c(C)nn1C (configuration not stated) | -6.41
54 | CCc1ncc2c(n1)CN(c1nc(C)ccc1C(=O)O)C2 | 8.25
55 | CCc1c(C(=O)NC2CCS(=O)(=O)C2)cnn1-c1ccc(F)cc1 (configuration not stated) | -6.31
56 | Cc1nc2cc(NCc3cnn(C)c3)ccc2n1C | 13.1
57 | Cc1ccccc1OCC(=O)NCC(c1ccc(N(C)C)cc1)N(C)C (configuration not stated) | -30.2
58 | CCc1ccsc1C(=O)NC(C#N)CC(C)C (configuration not stated) | -15
59 | COc1ccc(OCc2cc(C(=O)N3CCSCC3)n[nH]2)c(Cl)c1 | -7.51
60 | CC(C)N(CCO)C(=O)c1cc(COc2ccc3c(c2)CCCC3)on1 | -135
61 | COCCN(Cc1ccc(F)cc1Cl)C(=O)c1cccc[n+]1[O-] | 8.81
62 | CCC(CC)C(=O)n1ccn(S(=O)(=O)c2ccc(C)cc2)c1=O | 11.5
63 | O=C(CN1CCOc2ccc(Cl)cc21)NCCCn1ccnc1 | -7.49
64 | Cc1noc(C)c1S(=O)(=O)N1C[C@@H](C(=O)O)[C@H](c2ccccn2)C1 | -6.71
65 | CNC(=O)[C@@H]1C[C@H](N)CN1S(=O)(=O)c1cc(C)c(Cl)cc1C | -0.869
66 | Cc1cc(C)n(CC2CCCCN2CCC(=O)Nc2cc(C)on2)n1 (configuration not stated) | -1.03
67 | Cc1cnc(CN2CCCC2c2noc(C)n2)cn1 (configuration not stated) | 3.78
68 | Cc1n[nH]c(C2CN(Cc3nnc(C4CC4)n3C)CCO2)n1 (configuration not stated) | -16
69 | CCOCCN1CCN(c2ccc(C#N)cn2)CC1CC (configuration not stated) | 1.02

Row | SMILES | cytotoxicity at 10 µM [%]
70 | CCCc1cc(C(=O)NCCn2nc3ccccn3c2=O)[nH]n1 | -3.56
71 | COc1ncnc2c1CCN(Cc1nccs1)CC2 | 8.73
72 | Cc1csc(C(C)(C)NCCNS(C)(=O)=O)n1 | 4.61
73 | O=C1N(Cc2cccc(F)c2)CCC12CCCNC2 (configuration not stated) | -5.19
74 | CC(=O)NCCC(=O)N(C/C=C/c1ccccc1)CCO | 4.1
75 | CNC(=O)CCN1CCCCCC1c1ccc(C)o1 (configuration not stated) | -10.2
76 | COCCNc1c(-c2ccc(C)cc2)c(=O)c1=O | -5.15
77 | O=C(C1CCCC1)N1CC(c2nc(Cc3ccccc3)no2)C1 | 4.84
78 | Cc1noc(C2CCC3(CCN(C(=O)c4cnn(C)c4)CC3)O2)n1 (configuration not stated) | 8.77
79 | COc1ccc(C(=O)Nc2c(C)nn(C(C)C)c2C)cc1 | -3.13
80 | O=C(c1ccc(=O)[nH]n1)N1CCC(CN2CCOCC2)CC1 | 4.13
81 | c1cncc(COCC2CNCc3nccn3C2)c1 (configuration not stated) | 14.2
82 | COc1ccc(CNC(=O)N2CCc3sccc3C2)cc1O | 7.57
83 | O=C(Cn1cccn1)N1CCc2[nH]nc(-c3ccc4c(c3)OCO4)c2C1 | -153
84 | CCC(CC)c1cc(CNC(=O)N2CCC[C@@H]2CO)on1 | -5.16
85 | N#Cc1c(CN2CCCCC2Cn2cncn2)cn2ccccc12 (configuration not stated) | 3.06
86 | O=C(NCc1ccon1)N1CCC(n2ccc(C(F)(F)F)n2)CC1 | -0.0817
87 | CC(C)Cc1noc(CN2CCOCC2C)n1 (configuration not stated) | 2.8
88 | Cc1nc(C(C)C)sc1C(=O)NCCn1ccnc1 | 1.28
89 | COc1ccccc1CN(Cc1cccnc1)CC1CCCO1 (configuration not stated) | 1.03
90 | CN(Cc1nnc2n1CCC2)C(=O)c1ccc2c(c1)OCO2 | -18.2
91 | CCc1cnc(C)nc1NC1CC(=O)N(CC)C1 (configuration not stated) | 1.07
92 | Cc1nc(CNC(=O)NC2CCN(c3cccc(Cl)c3)C2)no1 (configuration not stated) | 0.636

Row | SMILES | cytotoxicity at 10 µM [%]
93 | O=C(NC[C@@H]1CCCO1)c1cccnc1N1CCCC1c1ccccn1 (some centres not stated) | -1.08
94 | FC(F)(F)Oc1ccc(CN2CCCC(n3cncn3)C2)cc1 (configuration not stated) | -14.4
95 | CC(C)N(Cc1ccc(C#N)cc1)C(=O)NCCNc1ncccn1 | 3.78
96 | CCCSc1ncccc1C(=O)NCc1ccc(S(N)(=O)=O)cc1 | 6.02
97 | c1ccc(-c2cnc(CN3CCCC3Cn3cncn3)o2)cc1 (configuration not stated) | -5.82
98 | COC(=O)c1cc(NCc2cscn2)ccc1C | 5.17
99 | COCCOCCNc1cncc(Br)c1 | -1.33
100 | CC(C)N1CCCC1c1cc(CO)[nH]n1 (configuration not stated) | 6
101 | O=S(=O)(CCCc1ccccc1)Cc1nnnn1C1CC1 | -1.01
102 | CC(NC(=O)C1CCN(C(=O)C2CC2)CC1)c1nncn1C(C)C (configuration not stated) | 1.33
103 | CCOCc1ccc(CNc2nc(OC)ncc2Cl)cc1 | 13.2
104 | O=C(CCCNC(=O)c1cnccn1)Nc1ncc[nH]1 | -41.9
105 | Cc1ccccc1OCC(O)C(=O)N1CCC2(CC1)CN(C)C(=O)O2 (configuration not stated) | -47.6
106 | CC1(C(=O)N2CCN(C3CCCC3)CC2)CNCCO1 (configuration not stated) | 6.26
107 | CS(=O)(=O)c1cnc(C2CCCC2)nc1C1CCCNC1 (configuration not stated) | -6.35
108 | CN(Cc1cccnc1)[C@@H]1CN(Cc2ccccn2)[C@@H]2CCCO[C@H]12 | -0.0545
109 | O=C(NCCNc1ncccn1)NCc1cccc(OC(F)F)c1 | -2.64
110 | O=C(O)C1(Cc2ccc(F)cc2)CCCN(Cc2ccncc2)C1 (configuration not stated) | -0.566
111 | CC(C)S(=O)(=O)NCC1CCCN(C(=O)c2ccc3c(c2)CCC3)C1 (configuration not stated) | -14.7
112 | O=C(Cc1ccc2c(c1)CCC2)NC1CCN(Cc2ccccc2)CC1 | 1.88
